Reference: ChEMBL document CHEMBL4699593, “Identification of 2,4-Disubstituted Imidazopyridines as Hemozoin Formation Inhibitors with Fast-Killing Kinetics and In Vivo Efficacy in the Plasmodium falciparum NSG Mouse Model” (J Med Chem, 2020)
≈ marks a conversion by molar mass, not a printed value.

What was measured:
Plasmodium falciparum [1] = assay: Antiplasmodial activity against multidrug-sensitive asexual blood stage Plasmodium falciparum NF54 strain assessed as reduction in parasite growth after 72 hrs by NBT reagent based LDH assay; format: functional, organism-based; details: NF54, 72 h
[2] = Aqueous solubility of compound in phosphate buffer saline at pH 6.5 incubated for 20 hrs under shaking condition by shake-flask method based HPLC-DAD analysis; format: physicochemical; details: phosphate buffered saline
Summary of the method: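 Equilibrium aqueous solubility was measured at pH 6.5 using a miniaturized shake-flask method.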

Plasmodium falciparum [3] = assay: Antiplasmodial activity against multidrug-resistant asexual blood stage Plasmodium falciparum K1 strain assessed as reduction in parasite growth after 72 hrs by NBT reagent based LDH assay; format: functional, organism-based; details: K1, 72 h
Summary of the method: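 Asexual blood-stage K1 (multidrug-resistant) parasites were read out by the parasite lactate dehydrogenase (pLDH) assay. […] Most individual values varied less than 2× (maximum 3×).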

CHO = assay: Cytotoxicity against CHO cells assessed as reduction in cell viability by MTT assay; format: cell-based, Cricetulus griseus; details: chinese hamster
Summary of the method: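 Cytotoxicity was measured in Chinese hamster ovary (CHO) cells and reported as CC50. The selectivity index is CC50 divided by NF54 IC50.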

[4] = molecular target: Voltage-gated inwardly rectifying potassium channel KCNH2 (Homo sapiens, UniProt Q12809); assay: Inhibition of human ERG by patch clamp method
[5] = Selectivity index, ratio of CC50 for cytotoxicity against CHO cells assessed as reduction in cell viability to IC50 for antiplasmodial activity against multidrug-sensitive Plasmodium falciparum NF54 assessed as reduction in parasite growth; format: toxicity, cell-based; details: hamster, read-out: Ratio CC50/IC50

Sequence of Voltage-gated inwardly rectifying potassium channel KCNH2 (Q12809 whole entry): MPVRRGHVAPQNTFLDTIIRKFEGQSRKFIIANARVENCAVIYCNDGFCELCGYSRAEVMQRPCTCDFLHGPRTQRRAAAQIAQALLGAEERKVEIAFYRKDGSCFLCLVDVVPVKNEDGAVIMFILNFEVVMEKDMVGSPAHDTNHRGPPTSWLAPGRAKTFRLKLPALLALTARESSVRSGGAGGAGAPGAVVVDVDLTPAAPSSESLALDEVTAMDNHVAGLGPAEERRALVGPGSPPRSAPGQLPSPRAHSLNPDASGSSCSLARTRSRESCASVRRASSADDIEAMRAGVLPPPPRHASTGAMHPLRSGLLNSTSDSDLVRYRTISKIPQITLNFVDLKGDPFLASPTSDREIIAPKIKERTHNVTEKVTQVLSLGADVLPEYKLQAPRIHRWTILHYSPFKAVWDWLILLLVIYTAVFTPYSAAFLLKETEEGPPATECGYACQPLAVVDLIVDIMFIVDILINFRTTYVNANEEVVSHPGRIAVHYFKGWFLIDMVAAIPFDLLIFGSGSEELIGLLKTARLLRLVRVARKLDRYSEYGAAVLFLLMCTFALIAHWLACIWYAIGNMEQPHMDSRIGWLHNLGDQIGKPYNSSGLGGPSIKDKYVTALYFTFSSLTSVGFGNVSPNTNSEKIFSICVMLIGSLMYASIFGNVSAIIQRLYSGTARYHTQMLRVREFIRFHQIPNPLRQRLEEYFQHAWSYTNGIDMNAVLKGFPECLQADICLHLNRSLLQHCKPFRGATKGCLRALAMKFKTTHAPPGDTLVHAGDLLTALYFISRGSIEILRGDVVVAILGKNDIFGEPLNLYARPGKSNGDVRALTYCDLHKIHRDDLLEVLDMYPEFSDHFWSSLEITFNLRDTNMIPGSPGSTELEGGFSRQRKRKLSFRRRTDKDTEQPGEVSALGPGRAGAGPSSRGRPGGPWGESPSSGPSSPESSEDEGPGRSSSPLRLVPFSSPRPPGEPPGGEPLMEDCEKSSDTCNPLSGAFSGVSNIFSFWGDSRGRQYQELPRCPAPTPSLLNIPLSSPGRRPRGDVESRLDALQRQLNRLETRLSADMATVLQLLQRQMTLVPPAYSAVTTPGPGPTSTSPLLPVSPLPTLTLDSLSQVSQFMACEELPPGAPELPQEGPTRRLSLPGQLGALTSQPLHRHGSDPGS

SMILES	IC50 (Plasmodium falciparum [1]) [µM]	solubility thermodynamic at 20 h [2] [µM]	IC50 (Plasmodium falciparum [3]) [µM]	CC50 (CHO) [µM]	IC50 [4] [µM]	selectivity ratio [5]
Fc1cc(F)cc(-c2nc3c(N4CCC(CN5CCNCC5)CC4)nccc3[nH]2)c1	0.038	190 (≈ 78.4 µg/mL)	0.24	20		
C[C@@H]1CN(c2nccc3[nH]c(-c4ccc(F)c(F)c4)nc23)C[C@H](C)N1C	0.26	50 (≈ 17.9 µg/mL)	0.72	> 50		
O=S1(=O)CCN(CC2CCN(c3nccc4[nH]c(-c5cc(F)cc(F)c5)nc34)CC2)CC1	1.4	< 5		> 50		
OCCN1CCN(c2nccc3[nH]c(-c4ccc(F)c(F)c4)nc23)CC1	0.57	95 (≈ 34.1 µg/mL)	1.4			
CN1CCN([C@H]2CC[C@H](Nc3nccc4[nH]c(-c5cc(F)cc(F)c5)nc34)CC2)CC1	0.13	200 (≈ 85.3 µg/mL)	0.24	11		
CN1CCN(C[C@H]2CCCN(c3nccc4[nH]c(-c5cc(F)cc(F)c5)nc34)C2)CC1	0.073	200 (≈ 85.3 µg/mL)	0.17	7.9		
CN1CCCN(c2nccc3[nH]c(-c4cc(F)cc(F)c4)nc23)CC1					0.4	
CC(C)(C)N1CCN(CC2CCN(c3nccc4[nH]c(-c5cc(F)cc(F)c5)nc34)CC2)CC1	0.019	185 (≈ 86.7 µg/mL)	0.047	8.6		
CN1CCOC2(CCN(c3nccc4[nH]c(-c5cc(F)cc(F)c5)nc34)CC2)C1	0.18	175 (≈ 69.9 µg/mL)	0.32	32		
Fc1cc(F)cc(-c2nc3c(N4CCC(CN5CCOCC5)CC4)nccc3[nH]2)c1	0.29	25 (≈ 10.3 µg/mL)	0.39	> 50		
CN1CCN(C2CCN(c3nccc4[nH]c(-c5cc(F)cc(F)c5)cc34)CC2)CC1					4	
CN1CCN(CC2CCN(c3nccc4[nH]c(-c5ccc(F)c(F)c5)nc34)CC2)CC1	< 0.02	195 (≈ 83.2 µg/mL)	0.027	7.4		370
CN1CCN(CC2CCN(c3nccc4[nH]c(-c5ccc(F)c(Cl)c5)nc34)CC2)CC1	< 0.012	155 (≈ 68.7 µg/mL)	0.025	0.85		
COC(=O)c1cccc(-c2nc3c(N4CCC(N5CCN(C)CC5)CC4)nccc3[nH]2)c1	0.079		0.28	34		
Fc1ccc(-c2nc3c(N4CCN5CCC4CC5)nccc3[nH]2)cc1F	0.079	200 (≈ 71.1 µg/mL)	0.43	28		
CN1CCN(CC2CCN(c3nccc4c3nc(-c3cc(F)cc(F)c3)n4C)CC2)CC1	> 3	150 (≈ 66.1 µg/mL)				
CN1CCN(C2CCN(c3nccc4[nH]c(-c5cccc(OC(F)(F)F)c5)nc34)CC2)CC1	0.064	190 (≈ 87.5 µg/mL)	0.091	3		47
CN1CCN(CC2CCN(c3cccc4[nH]c(-c5cc(F)cc(F)c5)nc34)CC2)CC1	0.83	200 (≈ 85.1 µg/mL)	1.5	22	> 30	
CN1CCN([C@H]2CC[C@@H](Nc3nccc4[nH]c(-c5cc(F)cc(F)c5)nc34)CC2)CC1	0.16	200 (≈ 85.3 µg/mL)	0.31	14		
C[C@@H]1CN(c2nccc3[nH]c(-c4ccc(F)c(F)c4)nc23)C[C@H](C)N1	0.076	190 (≈ 65.2 µg/mL)	0.45	6.5		
CN1CCN(CC2CCN(c3nccc4[nH]c(-c5ccc(F)c(C(F)(F)F)c5)nc34)CC2)CC1	0.05	165 (≈ 78.6 µg/mL)	0.017	3.1		
CN1CCN(CC2CCN(c3nccc4[nH]c(-c5cc(F)cc(C(F)(F)F)c5)nc34)CC2)CC1	0.054	165 (≈ 78.6 µg/mL)	0.089	3.1		
CN1CCN(CC2CCN(c3nccc4[nH]c(-c5cccc(OCCN)c5)nc34)CC2)CC1	2.2	200 (≈ 89.9 µg/mL)				
CN1CCN(C2CCN(c3nccc4[nH]c(-c5cccc(S(C)(=O)=O)c5)nc34)CC2)CC1	0.45	190 (≈ 86.4 µg/mL)	1.5	> 50		
CN1CCN(c2nccc3[nH]c(-c4cccc(OC(F)(F)F)c4)nc23)CC1	0.49					
CN1CCN(CC2CCN(c3ccnc4[nH]c(-c5cc(F)cc(F)c5)nc34)CC2)CC1	0.53	< 5				
